From ChEMBL document CHEMBL1153571, “New imidazo[1,2-a]quinoxaline derivatives: synthesis and in vitro activity against human melanoma” (Eur J Med Chem, 2009) come the findings set out here.

Structures are written as SMILES.

The subject of this assay is A-375. As to the kind of experiment: Cytotoxicity against human A375 cells after 96 hrs by MTT assay. Format: functional, cell-based. Particulars: A-375, 96 h. The procedure, abridged:
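A375 human melanoma cells (ATCC) in RPMI-1640 with 10% heat-inactivated FBS, 2 mM L-glutamine, penicillin/streptomycin/amphotericin B, 37 °C, 5% CO2. Plated at 5000 cells/well, attached overnight. Compounds added in 1% DMSO/medium over a log dilution range and left for 96 h. MTT then added for 4 h at 37 °C. Formazan dissolved in isopropanol/1 M HCl (96/4), read at 570 nm. Survival expressed as % of vehicle control, IC50 taken from sigmoidal curves. At least three experiments in triplicate.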
In the case of `CNc1nc2ccccc2n2c(-c3cccc(Cl)c3)cnc12`, the IC50 was 1780 nM.
As for `CNc1nc2ccccc2n2c(-c3cccc(C(=O)O)c3)cnc12`, the figure is 3470 nM; as for `CCOc1cccc(-c2cnc3c(NC)nc4ccccc4n23)c1`, 300 nM.
The result for `CC(C)Cn1cnc2c(N)nc3ccccc3c21` [IMIQUIMOD] reads 70300 nM; that for `CNc1nc2ccccc2n2c(-c3ccoc3)cnc12`, 74100 nM.
As to `CNc1nc2ccccc2n2c(-c3cccc(F)c3)cnc12`, half-maximal inhibition (IC50) was put at 24900 nM.
`CNc1nc2ccccc2n2c(-c3cccc(C(F)(F)F)c3)cnc12` registered an IC50 of 1280 nM.
As for `CNc1nc2ccccc2n2c(-c3cccc(O)c3)cnc12`, the figure is 560 nM.
Turning to `CNc1nc2ccccc2n2c(-c3ccccc3OC)cnc12`, the IC50 was 122000 nM.
`CNc1nc2ccccc2n2c(-c3ccccc3)cnc12` came in with an IC50 of 2190 nM.
The compound `CNc1nc2ccccc2n2c(-c3cccc(C#N)c3)cnc12` registered a concentration for half-maximal inhibition (IC50) of 27000 nM. This IC50 lies about 12-fold higher than the previous one.
As for `CNc1nc2ccccc2n2c(-c3cccc(Br)c3)cnc12`, the IC50 came to 650 nM.
Take `CNc1nc2ccccc2n2c(-c3cccc(OC)c3)cnc12`: the IC50 is 200 nM.
The result for `CCOP(=O)(OCC)C(C)NC(=O)N(CCCl)N=O` (configuration not stated) [FOTEMUSTINE] reads 173000 nM; that for `CNc1nc2ccccc2n2c(-c3ccc(OC)cc3)cnc12`, 370 nM; that for `CNc1nc2ccccc2n2c(-c3cccc([N+](=O)[O-])c3)cnc12`, 40000 nM.
Compound `CNc1nc2ccccc2n2c(CCc3ccccc3)cnc12` gave an IC50 of 1570 nM.
